Measured values from ChEMBL document CHEMBL5058577, “EUbOPEN Chemogenomics Library 2 (Multiplex)” (2022).

Tested on: Fibroblast
Experiment: Multiplex assay against human fibroblast
Format: toxicity, cell-based
Procedure, shortened: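 Cells stained live at seeding with Hoechst33342, BioTracker Green Microtubule Cytoskeleton Dye, MitoTracker Red and Annexin V Alexa Fluor 680 were imaged on a CQ1 microscope at 37°C and 5% CO2 after compound addition. Their classification by CellPathfinder machine-learning gating ran from Hoechst high-intensity objects versus normal cells, to healthy, pyknosed or fragmented nuclei among normal cells, to mitotic or apoptotic among pyknosed cells. Tubulin, mitochondrial-mass and membrane-permeability phenotypes are per cents of healthy-nucleus cells.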

[1] = 12 h, 1 µM, compound concentration 1 uM, replicate 1
[2] = 12 h, 1 µM, compound concentration 1 uM, replicate 2
[3] = 12 h, 10 µM, compound concentration 10 uM, replicate 1
[4] = 12 h, 10 µM, compound concentration 10 uM, replicate 2
[5] = 24 h, 1 µM, compound concentration 1 uM, replicate 1
[6] = 24 h, 1 µM, compound concentration 1 uM, replicate 2
[7] = 24 h, 10 µM, compound concentration 10 uM, replicate 1
[8] = 24 h, 10 µM, compound concentration 10 uM, replicate 2
[9] = 48 h, 1 µM, compound concentration 1 uM, replicate 1
[10] = 48 h, 1 µM, compound concentration 1 uM, replicate 2
[11] = 48 h, 10 µM, compound concentration 10 uM, replicate 1
[12] = 48 h, 10 µM, compound concentration 10 uM, replicate 2

COc1cc(C(=O)N(CCCc2ccccc2)Cc2ccc(CC(=O)O)cc2)cc(OC)c1C
Population Apoptotic (%) [1]: 63%
Population Fragmented Nuclei (%) [1]: 14%
Population Healthy Nuclei (%) [1]: 73%
Population Hoechst High Intensity Objects (%) [1]: 2%
Population Membrane Permeable-Phenotype (%) [1]: 0%
Population Mitochondria Different-Phenotype (%) [1]: 0%
Population Mitotic Cells (%) [1]: 36%
Population Normal (%) [1]: 97%
Population Pyknosed Nuclei (%) [1]: 12%
Population Tubulin-Different-Phenotype (%) [1]: 15%
Total Cell Count [1]: 160
Population Apoptotic (%) [2]: 42%
Population Fragmented Nuclei (%) [2]: 37%
Population Healthy Nuclei (%) [2]: 45%
Population Hoechst High Intensity Objects (%) [2]: 4%
Population Membrane Permeable-Phenotype (%) [2]: 11%
Population Mitochondria Different-Phenotype (%) [2]: 5%
Population Mitotic Cells (%) [2]: 57%
Population Normal (%) [2]: 95%
Population Pyknosed Nuclei (%) [2]: 16%
Population Tubulin-Different-Phenotype (%) [2]: 36%
Total Cell Count [2]: 176
Population Apoptotic (%) [3]: 41%
Population Fragmented Nuclei (%) [3]: 16%
Population Healthy Nuclei (%) [3]: 70%
Population Hoechst High Intensity Objects (%) [3]: 2%
Population Membrane Permeable-Phenotype (%) [3]: 0%
Population Mitochondria Different-Phenotype (%) [3]: 5%
Population Mitotic Cells (%) [3]: 58%
Population Normal (%) [3]: 97%
Population Pyknosed Nuclei (%) [3]: 12%
Population Tubulin-Different-Phenotype (%) [3]: 28%
Total Cell Count [3]: 197
Population Apoptotic (%) [4]: 45%
Population Fragmented Nuclei (%) [4]: 25%
Population Healthy Nuclei (%) [4]: 61%
Population Hoechst High Intensity Objects (%) [4]: 4%
Population Membrane Permeable-Phenotype (%) [4]: 7%
Population Mitochondria Different-Phenotype (%) [4]: 4%
Population Mitotic Cells (%) [4]: 54%
Population Normal (%) [4]: 95%
Population Pyknosed Nuclei (%) [4]: 13%
Population Tubulin-Different-Phenotype (%) [4]: 47%
Total Cell Count [4]: 181
Population Apoptotic (%) [5]: 68%
Population Fragmented Nuclei (%) [5]: 11%
Population Healthy Nuclei (%) [5]: 77%
Population Hoechst High Intensity Objects (%) [5]: 1%
Population Membrane Permeable-Phenotype (%) [5]: 0%
Population Mitochondria Different-Phenotype (%) [5]: 0%
Population Mitotic Cells (%) [5]: 31%
Population Normal (%) [5]: 98%
Population Pyknosed Nuclei (%) [5]: 10%
Population Tubulin-Different-Phenotype (%) [5]: 13%
Total Cell Count [5]: 156
Population Apoptotic (%) [6]: 52%
Population Fragmented Nuclei (%) [6]: 44%
Population Healthy Nuclei (%) [6]: 41%
Population Hoechst High Intensity Objects (%) [6]: 4%
Population Membrane Permeable-Phenotype (%) [6]: 1%
Population Mitochondria Different-Phenotype (%) [6]: 6%
Population Mitotic Cells (%) [6]: 48%
Population Normal (%) [6]: 95%
Population Pyknosed Nuclei (%) [6]: 13%
Population Tubulin-Different-Phenotype (%) [6]: 28%
Total Cell Count [6]: 189
Population Apoptotic (%) [7]: 55%
Population Fragmented Nuclei (%) [7]: 12%
Population Healthy Nuclei (%) [7]: 76%
Population Hoechst High Intensity Objects (%) [7]: 1%
Population Membrane Permeable-Phenotype (%) [7]: 1%
Population Mitochondria Different-Phenotype (%) [7]: 6%
Population Mitotic Cells (%) [7]: 45%
Population Normal (%) [7]: 98%
Population Pyknosed Nuclei (%) [7]: 10%
Population Tubulin-Different-Phenotype (%) [7]: 25%
Total Cell Count [7]: 192
Population Apoptotic (%) [8]: 40%
Population Fragmented Nuclei (%) [8]: 25%
Population Healthy Nuclei (%) [8]: 61%
Population Hoechst High Intensity Objects (%) [8]: 4%
Population Membrane Permeable-Phenotype (%) [8]: 5%
Population Mitochondria Different-Phenotype (%) [8]: 0%
Population Mitotic Cells (%) [8]: 59%
Population Normal (%) [8]: 96%
Population Pyknosed Nuclei (%) [8]: 13%
Population Tubulin-Different-Phenotype (%) [8]: 41%
Total Cell Count [8]: 175
Population Apoptotic (%) [9]: 90%
Population Fragmented Nuclei (%) [9]: 21%
Population Healthy Nuclei (%) [9]: 72%
Population Hoechst High Intensity Objects (%) [9]: 1%
Population Membrane Permeable-Phenotype (%) [9]: 0%
Population Mitochondria Different-Phenotype (%) [9]: 0%
Population Mitotic Cells (%) [9]: 10%
Population Normal (%) [9]: 98%
Population Pyknosed Nuclei (%) [9]: 6%
Population Tubulin-Different-Phenotype (%) [9]: 17%
Total Cell Count [9]: 168
Population Apoptotic (%) [10]: 52%
Population Fragmented Nuclei (%) [10]: 50%
Population Healthy Nuclei (%) [10]: 41%
Population Hoechst High Intensity Objects (%) [10]: 2%
Population Membrane Permeable-Phenotype (%) [10]: 3%
Population Mitochondria Different-Phenotype (%) [10]: 9%
Population Mitotic Cells (%) [10]: 47%
Population Normal (%) [10]: 97%
Population Pyknosed Nuclei (%) [10]: 8%
Population Tubulin-Different-Phenotype (%) [10]: 40%
Total Cell Count [10]: 211
Population Apoptotic (%) [11]: 77%
Population Fragmented Nuclei (%) [11]: 25%
Population Healthy Nuclei (%) [11]: 65%
Population Hoechst High Intensity Objects (%) [11]: 2%
Population Membrane Permeable-Phenotype (%) [11]: 1%
Population Mitochondria Different-Phenotype (%) [11]: 5%
Population Mitotic Cells (%) [11]: 22%
Population Normal (%) [11]: 97%
Population Pyknosed Nuclei (%) [11]: 9%
Population Tubulin-Different-Phenotype (%) [11]: 32%
Total Cell Count [11]: 195
Population Apoptotic (%) [12]: 58%
Population Fragmented Nuclei (%) [12]: 38%
Population Healthy Nuclei (%) [12]: 54%
Population Hoechst High Intensity Objects (%) [12]: 5%
Population Membrane Permeable-Phenotype (%) [12]: 5%
Population Mitochondria Different-Phenotype (%) [12]: 3%
Population Mitotic Cells (%) [12]: 41%
Population Normal (%) [12]: 94%
Population Pyknosed Nuclei (%) [12]: 6%
Population Tubulin-Different-Phenotype (%) [12]: 46%
Total Cell Count [12]: 187

Cc1ccccc1C(=O)Nc1ccc(C(=O)N2CCCC(N(C)C)c3ccccc32)cc1.Cl (stereo unspecified)
Population Apoptotic (%) [1]: 52%
Population Fragmented Nuclei (%) [1]: 16%
Population Healthy Nuclei (%) [1]: 71%
Population Hoechst High Intensity Objects (%) [1]: 0%
Population Membrane Permeable-Phenotype (%) [1]: 0%
Population Mitochondria Different-Phenotype (%) [1]: 5%
Population Mitotic Cells (%) [1]: 47%
Population Normal (%) [1]: 100%
Population Pyknosed Nuclei (%) [1]: 12%
Population Tubulin-Different-Phenotype (%) [1]: 31%
Total Cell Count [1]: 167
Population Apoptotic (%) [2]: 36%
Population Fragmented Nuclei (%) [2]: 22%
Population Healthy Nuclei (%) [2]: 55%
Population Hoechst High Intensity Objects (%) [2]: 1%
Population Membrane Permeable-Phenotype (%) [2]: 10%
Population Mitochondria Different-Phenotype (%) [2]: 3%
Population Mitotic Cells (%) [2]: 63%
Population Normal (%) [2]: 98%
Population Pyknosed Nuclei (%) [2]: 21%
Population Tubulin-Different-Phenotype (%) [2]: 45%
Total Cell Count [2]: 155
Population Apoptotic (%) [3]: 58%
Population Fragmented Nuclei (%) [3]: 26%
Population Healthy Nuclei (%) [3]: 50%
Population Hoechst High Intensity Objects (%) [3]: 1%
Population Membrane Permeable-Phenotype (%) [3]: 1%
Population Mitochondria Different-Phenotype (%) [3]: 12%
Population Mitotic Cells (%) [3]: 41%
Population Normal (%) [3]: 98%
Population Pyknosed Nuclei (%) [3]: 22%
Population Tubulin-Different-Phenotype (%) [3]: 70%
Total Cell Count [3]: 108
Population Apoptotic (%) [4]: 45%
Population Fragmented Nuclei (%) [4]: 29%
Population Healthy Nuclei (%) [4]: 47%
Population Hoechst High Intensity Objects (%) [4]: 4%
Population Membrane Permeable-Phenotype (%) [4]: 4%
Population Mitotic Cells (%) [4]: 54%
Population Normal (%) [4]: 95%
Population Pyknosed Nuclei (%) [4]: 23%
Population Tubulin-Different-Phenotype (%) [4]: 61%
Total Cell Count [4]: 109
Population Apoptotic (%) [5]: 38%
Population Fragmented Nuclei (%) [5]: 15%
Population Healthy Nuclei (%) [5]: 76%
Population Hoechst High Intensity Objects (%) [5]: 1%
Population Membrane Permeable-Phenotype (%) [5]: 0%
Population Mitochondria Different-Phenotype (%) [5]: 8%
Population Mitotic Cells (%) [5]: 61%
Population Normal (%) [5]: 98%
Population Pyknosed Nuclei (%) [5]: 8%
Population Tubulin-Different-Phenotype (%) [5]: 30%
Total Cell Count [5]: 160
Population Apoptotic (%) [6]: 43%
Population Fragmented Nuclei (%) [6]: 28%
Population Healthy Nuclei (%) [6]: 49%
Population Hoechst High Intensity Objects (%) [6]: 5%
Population Membrane Permeable-Phenotype (%) [6]: 8%
Population Mitochondria Different-Phenotype (%) [6]: 2%
Population Mitotic Cells (%) [6]: 56%
Population Normal (%) [6]: 94%
Population Pyknosed Nuclei (%) [6]: 21%
Population Tubulin-Different-Phenotype (%) [6]: 50%
Total Cell Count [6]: 157
Population Apoptotic (%) [7]: 58%
Population Fragmented Nuclei (%) [7]: 30%
Population Healthy Nuclei (%) [7]: 58%
Population Hoechst High Intensity Objects (%) [7]: 1%
Population Membrane Permeable-Phenotype (%) [7]: 0%
Population Mitochondria Different-Phenotype (%) [7]: 12%
Population Mitotic Cells (%) [7]: 41%
Population Normal (%) [7]: 98%
Population Pyknosed Nuclei (%) [7]: 11%
Population Tubulin-Different-Phenotype (%) [7]: 68%
Total Cell Count [7]: 111
Population Apoptotic (%) [8]: 57%
Population Fragmented Nuclei (%) [8]: 37%
Population Healthy Nuclei (%) [8]: 42%
Population Hoechst High Intensity Objects (%) [8]: 4%
Population Membrane Permeable-Phenotype (%) [8]: 9%
Population Mitochondria Different-Phenotype (%) [8]: 11%
Population Mitotic Cells (%) [8]: 42%
Population Normal (%) [8]: 95%
Population Pyknosed Nuclei (%) [8]: 20%
Population Tubulin-Different-Phenotype (%) [8]: 72%
Total Cell Count [8]: 107
Population Apoptotic (%) [9]: 33%
Population Fragmented Nuclei (%) [9]: 13%
Population Healthy Nuclei (%) [9]: 79%
Population Hoechst High Intensity Objects (%) [9]: 3%
Population Membrane Permeable-Phenotype (%) [9]: 0%
Population Mitochondria Different-Phenotype (%) [9]: 4%
Population Mitotic Cells (%) [9]: 66%
Population Normal (%) [9]: 96%
Population Pyknosed Nuclei (%) [9]: 7%
Population Tubulin-Different-Phenotype (%) [9]: 28%
Total Cell Count [9]: 158
Population Apoptotic (%) [10]: 53%
Population Fragmented Nuclei (%) [10]: 32%
Population Healthy Nuclei (%) [10]: 50%
Population Membrane Permeable-Phenotype (%) [10]: 8%
Population Mitochondria Different-Phenotype (%) [10]: 5%
Population Mitotic Cells (%) [10]: 46%
Population Pyknosed Nuclei (%) [10]: 17%
Population Tubulin-Different-Phenotype (%) [10]: 54%
Total Cell Count [10]: 155
Population Apoptotic (%) [11]: 91%
Population Fragmented Nuclei (%) [11]: 24%
Population Healthy Nuclei (%) [11]: 60%
Population Hoechst High Intensity Objects (%) [11]: 7%
Population Membrane Permeable-Phenotype (%) [11]: 0%
Population Mitochondria Different-Phenotype (%) [11]: 12%
Population Mitotic Cells (%) [11]: 8%
Population Normal (%) [11]: 92%
Population Pyknosed Nuclei (%) [11]: 14%
Population Tubulin-Different-Phenotype (%) [11]: 51%
Total Cell Count [11]: 88
Population Apoptotic (%) [12]: 73%
Population Fragmented Nuclei (%) [12]: 43%
Population Healthy Nuclei (%) [12]: 43%
Population Hoechst High Intensity Objects (%) [12]: 3%
Population Membrane Permeable-Phenotype (%) [12]: 8%
Population Mitochondria Different-Phenotype (%) [12]: 14%
Population Mitotic Cells (%) [12]: 26%
Population Normal (%) [12]: 96%
Population Pyknosed Nuclei (%) [12]: 13%
Population Tubulin-Different-Phenotype (%) [12]: 70%
Total Cell Count [12]: 113
